Assay results: the M2OR odorant receptor database

Key:
Conditions in all cases: stereoisomer not certain
OR10Q1 (Homo sapiens) = OR10Q1 (Homo sapiens) (UniProt Q8NGQ4)
Summary of the method: (§1)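 Assay methods differ from source to source, frequently being transient luciferase assays in mammalian cell lines. For each receptor–molecule pair, the label responsive (active) applies when the original authors judged the measured signal statistically different from baseline, and non-responsive (inactive) applies otherwise.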

OR10R2 (Homo sapiens) = OR10R2 (Homo sapiens) (UniProt Q8NGX6)
OR10R2 (Homo sapiens), sequence (Q8NGX6 whole entry): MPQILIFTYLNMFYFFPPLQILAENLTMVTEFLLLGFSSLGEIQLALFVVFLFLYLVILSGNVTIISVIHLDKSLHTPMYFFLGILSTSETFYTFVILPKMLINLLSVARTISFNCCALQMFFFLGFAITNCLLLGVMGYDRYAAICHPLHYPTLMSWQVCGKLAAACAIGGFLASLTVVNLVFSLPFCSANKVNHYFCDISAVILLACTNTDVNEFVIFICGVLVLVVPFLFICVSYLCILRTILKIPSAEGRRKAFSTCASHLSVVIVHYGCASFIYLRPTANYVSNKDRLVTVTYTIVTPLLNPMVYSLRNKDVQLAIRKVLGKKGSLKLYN
Summary of the method: as §1

OR10S1 (Homo sapiens) = target: T1, OR10S1 (Homo sapiens) (UniProt Q8NGN2)
T1 sequence (whole entry): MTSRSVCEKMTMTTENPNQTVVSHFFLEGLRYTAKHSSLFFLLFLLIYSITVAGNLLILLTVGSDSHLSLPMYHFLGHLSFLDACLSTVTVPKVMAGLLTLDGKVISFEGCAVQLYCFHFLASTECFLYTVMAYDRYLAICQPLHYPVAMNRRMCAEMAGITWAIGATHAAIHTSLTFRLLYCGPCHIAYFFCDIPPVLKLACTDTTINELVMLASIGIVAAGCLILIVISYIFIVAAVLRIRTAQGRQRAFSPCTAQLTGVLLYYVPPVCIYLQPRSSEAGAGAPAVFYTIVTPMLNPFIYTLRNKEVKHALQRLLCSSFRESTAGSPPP
Summary of the method: as §1

OR10T2 (Homo sapiens) = OR10T2 (Homo sapiens) (UniProt Q8NGX3)
OR10T2 (Homo sapiens), sequence (Q8NGX3 whole entry): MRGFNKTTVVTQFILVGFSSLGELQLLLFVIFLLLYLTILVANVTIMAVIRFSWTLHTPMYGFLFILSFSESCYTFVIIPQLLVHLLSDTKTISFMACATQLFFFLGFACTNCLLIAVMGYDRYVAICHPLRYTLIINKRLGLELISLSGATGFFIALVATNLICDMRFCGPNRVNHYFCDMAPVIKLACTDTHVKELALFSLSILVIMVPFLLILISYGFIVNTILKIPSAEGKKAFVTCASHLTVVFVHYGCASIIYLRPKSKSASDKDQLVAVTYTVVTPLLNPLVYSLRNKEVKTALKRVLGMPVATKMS
Summary of the method: as §1

OR10V1 (Homo sapiens) = OR10V1 (Homo sapiens) (UniProt Q8NGI7)
OR10V1 (Homo sapiens), sequence (Q8NGI7 whole entry): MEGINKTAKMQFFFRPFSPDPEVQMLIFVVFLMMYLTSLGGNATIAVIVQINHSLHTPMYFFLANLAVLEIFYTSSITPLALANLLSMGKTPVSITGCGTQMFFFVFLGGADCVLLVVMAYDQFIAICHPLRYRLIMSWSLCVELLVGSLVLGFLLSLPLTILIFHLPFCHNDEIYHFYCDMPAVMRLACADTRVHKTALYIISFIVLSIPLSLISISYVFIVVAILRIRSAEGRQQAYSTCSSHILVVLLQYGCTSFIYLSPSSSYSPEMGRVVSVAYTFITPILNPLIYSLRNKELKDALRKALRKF
Summary of the method: as §1

OR10W1 (Homo sapiens) = OR10W1 (Homo sapiens) (UniProt Q8NGF6)
OR10W1 (Homo sapiens), sequence (Q8NGF6 whole entry): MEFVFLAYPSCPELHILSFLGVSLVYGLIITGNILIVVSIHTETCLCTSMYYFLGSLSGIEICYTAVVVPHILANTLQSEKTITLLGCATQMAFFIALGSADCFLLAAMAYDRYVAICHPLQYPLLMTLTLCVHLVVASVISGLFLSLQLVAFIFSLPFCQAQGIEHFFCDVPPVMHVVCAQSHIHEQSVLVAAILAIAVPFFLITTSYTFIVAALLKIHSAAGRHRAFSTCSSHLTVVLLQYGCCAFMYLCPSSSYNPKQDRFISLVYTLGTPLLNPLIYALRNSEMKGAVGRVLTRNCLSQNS
Summary of the method: as §1

OR10X1 (Homo sapiens) = OR10X1 (Homo sapiens) (UniProt Q8NGY0)
OR10X1 (Homo sapiens), sequence (Q8NGY0 whole entry): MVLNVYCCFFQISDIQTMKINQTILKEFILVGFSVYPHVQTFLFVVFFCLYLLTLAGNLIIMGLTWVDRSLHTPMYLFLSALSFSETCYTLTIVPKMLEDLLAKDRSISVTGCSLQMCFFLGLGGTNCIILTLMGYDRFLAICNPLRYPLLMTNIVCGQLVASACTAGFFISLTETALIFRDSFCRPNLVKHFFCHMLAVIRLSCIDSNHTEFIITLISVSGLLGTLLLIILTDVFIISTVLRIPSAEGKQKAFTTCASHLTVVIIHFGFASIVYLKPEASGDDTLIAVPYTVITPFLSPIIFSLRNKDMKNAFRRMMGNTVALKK
Summary of the method: as §1

OR10Z1 (Homo sapiens) = OR10Z1 (Homo sapiens) (UniProt Q8NGY1)
OR10Z1 (Homo sapiens), sequence (Q8NGY1 whole entry): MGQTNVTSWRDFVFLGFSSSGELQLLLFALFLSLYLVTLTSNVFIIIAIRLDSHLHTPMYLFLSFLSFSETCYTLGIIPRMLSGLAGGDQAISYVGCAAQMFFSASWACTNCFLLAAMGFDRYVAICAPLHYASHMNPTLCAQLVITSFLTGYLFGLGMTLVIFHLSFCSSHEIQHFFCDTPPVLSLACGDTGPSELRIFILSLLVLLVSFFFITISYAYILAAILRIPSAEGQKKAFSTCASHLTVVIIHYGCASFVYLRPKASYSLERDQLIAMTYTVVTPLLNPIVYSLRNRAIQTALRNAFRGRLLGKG
Summary of the method: as §1

OR11A1 (Homo sapiens) = OR11A1 (Homo sapiens) (UniProt Q9GZK7)
OR11A1 (Homo sapiens), sequence (Q9GZK7 whole entry): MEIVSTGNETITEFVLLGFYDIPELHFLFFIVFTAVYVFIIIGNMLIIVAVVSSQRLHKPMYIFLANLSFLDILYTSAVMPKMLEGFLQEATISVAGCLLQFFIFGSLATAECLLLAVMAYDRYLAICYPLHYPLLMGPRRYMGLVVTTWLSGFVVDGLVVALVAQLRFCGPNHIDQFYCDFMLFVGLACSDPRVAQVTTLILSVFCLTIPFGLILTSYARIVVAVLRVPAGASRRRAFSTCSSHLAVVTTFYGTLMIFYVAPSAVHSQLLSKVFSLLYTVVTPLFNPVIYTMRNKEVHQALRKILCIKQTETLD
Summary of the method: as §1

OR11G2 (Homo sapiens) = OR11G2 (Homo sapiens) (UniProt Q8NGC1)
OR11G2 (Homo sapiens), sequence (Q8NGC1 whole entry): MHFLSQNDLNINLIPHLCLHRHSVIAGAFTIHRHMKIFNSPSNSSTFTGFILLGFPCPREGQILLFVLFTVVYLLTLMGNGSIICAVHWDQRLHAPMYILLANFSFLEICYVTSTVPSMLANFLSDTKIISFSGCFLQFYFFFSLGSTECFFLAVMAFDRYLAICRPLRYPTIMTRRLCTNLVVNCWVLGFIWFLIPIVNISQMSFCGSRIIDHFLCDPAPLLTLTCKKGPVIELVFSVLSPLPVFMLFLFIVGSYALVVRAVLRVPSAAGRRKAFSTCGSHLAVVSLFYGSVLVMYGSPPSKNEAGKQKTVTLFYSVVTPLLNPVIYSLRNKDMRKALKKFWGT
Summary of the method: as §1

Measured: odorant receptor agonist call

OR10Q1 (Homo sapiens), sequence (Q8NGQ4 whole entry): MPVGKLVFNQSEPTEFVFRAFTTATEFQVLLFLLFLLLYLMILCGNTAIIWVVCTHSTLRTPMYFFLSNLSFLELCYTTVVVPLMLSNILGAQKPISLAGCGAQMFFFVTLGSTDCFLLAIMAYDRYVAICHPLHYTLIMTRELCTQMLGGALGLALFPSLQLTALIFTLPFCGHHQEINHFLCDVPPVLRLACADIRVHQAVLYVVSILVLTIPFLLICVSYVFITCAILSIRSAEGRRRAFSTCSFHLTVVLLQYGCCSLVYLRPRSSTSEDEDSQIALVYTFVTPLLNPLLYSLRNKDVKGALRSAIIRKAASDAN

C=CCOC(=O)Cc1ccccc1
inactive: all assays above

COc1ccc(C=O)cc1
inactive: OR10S1 (Homo sapiens)

Cc1cccc(C)c1
inactive: OR10S1 (Homo sapiens)

Cc1c([N+](=O)[O-])c(C)c([N+](=O)[O-])c(C(C)(C)C)c1[N+](=O)[O-]
inactive: all assays above
